Screens: PubChem BioAssay, Sanford-Burnham Center for Chemical Genomics
Apaf-1 act: activators of human Apaf-1 apoptosome, primary screen, biochemical, DEVD-Rh110 fluorescence, uHTS; Apaf-1 apoptosome caspase-3 activation; active compounds read low; Apoptotic protease-activating factor 1 (Homo sapiens), O14727; activity change, negative = activation, % at 20 µM; 0.31% of 330,000 active; AID 489031, 2010;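 active = activity change at or below -40% at 20 µM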
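Material: reconstituted apoptosome of Apaf-1, cytochrome c, caspase-9, procaspase-3; times: 30 min preincubation, 50 min reaction, room temperature; measured by: fluorescence, 540 nm emission, 480 nm excitation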
Rh110 interf act: Rh110 fluorescence interference by putative Apaf-1 activators, confirmation, artefact control for Apaf-1 activator project, biochemical, 20 µM; AID 504616, 2011; quenched caspase reaction, Ex480/Em540; shares compounds with Apaf-1 act; 980 tested, under 10 active; fluorescence interference (activity change), % at 20 µM, hits read low;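 active = mean activity change at or below -40% when tested at 20 µM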
Apaf-1 act conf2: Apaf-1 activators, single-dose retest, confirmation, biochemical, fluorescence, DEVD-Rh110, 20 µM; shares compounds with Apaf-1 act; reconstituted apoptosome caspase-3 activity; active compounds read low; activity change, negative = activation, % at 20 µM; 5% of 980 active;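 active = mean activity change at or below -40%, meaning activation of 40% or more, at 20 µM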
Numbers without * were called inactive. A selection follows.

SMILES	Apaf-1 act	others
CC1CCN(C2=C(NS(=O)(=O)c3ccc(Br)cc3)C(=O)c3ccccc3C2=O)CC1	54
COc1ccccc1OCCNC(=O)c1cccc(S(=O)(=O)N2CCN(Cc3ccccc3)CC2)c1	67
CCn1c2ccccc2c2nnc(SCC(=O)c3c(N)n(C)c(=O)n(C)c3=O)nc21	54
O=C(N/N=C/c1ccc(O)c2ncccc12)c1cccc(Br)c1	-68*	Rh110 interf act=-1;Apaf-1 act conf2=-4
CCCCCc1cc(=O)oc2c(C(CCN3CCCC3)c3cc(OC)c(OC)c(OC)c3)c(OC)cc(OC)c12 (stereo not given)	50
CCOC(=O)c1c(NC(=O)c2cccs2)sc(C)c1CC	51
CN(C)CCNC(=O)c1ccc(COc2ccc(Cl)cc2Cl)cc1	46
CCN(CC)CCNC(=O)c1ccc(NC(=O)C2CC(=O)N(CCc3ccc(OC)c(OC)c3)C2)cc1 (stereo not given)	47
COC(=O)C1=C(C)N(Cc2ccccc2)C(=NCc2ccccc2)N[C@H]1c1cccc(F)c1	41
COc1ccc(NC(=O)Nc2ccc(O)c3ccccc23)cc1	52
Cc1ccc(N(CC2=NCCN2)c2cccc(O)c2)cc1	-2
O=C(Nc1ccccn1)c1ccc2ccccc2c1O	45
C#CCOCCOCCOCCNc1nc(N2CCN(C(=O)CCCCCCCCCCNC(=O)Cn3cc(CCCCCN)nn3)CC2)nc(N2CCN(C(=O)CCCCCCCCCCNC(=O)Cn3cc(CCCCCN)nn3)CC2)n1	65
COC(=O)C1=C(C)N(Cc2ccccc2)C(=NCC(C)C)N[C@H]1c1cccc(F)c1	44
O=[N+]([O-])c1ccc(O)c(C=Nc2cccc3ncccc23)c1	91
Cc1ccc(S(=O)(=O)N2CCN(C(=O)CCOc3cc(C)ccc3C)CC2)cc1	40
CCOC(=O)COc1ccc(S(=O)(=O)NCC2CCCO2)cc1 (stereo not given)	-185*	Rh110 interf act=0;Apaf-1 act conf2=8
CCOC(=O)C1CCN(S(=O)(=O)c2ccc3c4c2CC(=O)N4CC(C)S3)CC1 (stereo not given)	44
CCCCC[n+]1ccn(C2=C([O-])c3ccccc3C(=O)/C2=N\S(=O)(=O)c2ccccc2)c1	53
CCCCC1=CC2=C(c3ccco3)C(=O)C(C)(OC(=O)c3ccc(OC)cc3)C(=O)C2=CN1C1CC1 (stereo not given)	40
C#CCOCCOCCOCCNc1nc(N2CCN(C(=O)CCCCCCCCCCNC(=O)[C@H]([C@@H](C)CC)n3cc(CCCCN=C(N)N)nn3)CC2)nc(N2CCN(C(=O)CCCCCCCCCCNC(=O)[C@H](CO)n3cc(CCCCCN)nn3)CC2)n1	85
Cc1cc(NC(=O)CCCn2nc([N+](=O)[O-])c(Br)c2C)no1	40
COC(=O)CCCC1=CC2=C(c3ccccc3)C(=O)C(C)(OC(=O)C3CCCC3)C(=O)C2=CN1CC(C)C (stereo not given)	41
O=C(/C=C/c1ccco1)c1ccc(NC(=O)C23CC4CC(CC(C4)C2)C3)cc1	45
O=S(=O)(c1ccc(NC(=S)Nc2ccc(OC(F)F)cc2)cc1)N1CCOCC1	-66*	Rh110 interf act=10;Apaf-1 act conf2=18
SMILES	Apaf-1 act	others
CN(CCO)c1nc(N)c2c(N)nc3c(c2c1C#N)CC(=O)N3C1CCCC1	98
O=C(COc1ccccc1)N1CCN=C1SCc1ccc(F)cc1	56
CSc1ccccc1NC(=O)COc1ccc2c(c1)OCO2	45
CCNC(=S)Nc1cccc(NC(=O)c2ccccc2O)c1	-206*	Rh110 interf act=-3;Apaf-1 act conf2=15
COc1ccc(S(=O)(=O)N/N=C\c2ccc3c(c2)OCO3)c(OC)c1	-120*	Rh110 interf act=0;Apaf-1 act conf2=6
CCOC(=O)N1CCc2c(sc3c2C(=O)NC(c2ccccc2)N3)C1 (stereo not given)	81
Cc1ccc2nc(-c3cccnc3)c(NC3CCCCC3)n2c1	-50*	Rh110 interf act=5;Apaf-1 act conf2=14
CN1C(=O)c2cccc3c(S(=O)(=O)NCc4ccco4)ccc1c23	55
NC1=NC[C@H](c2ccccc2)N1CCc1cc(C(F)(F)F)cc(C(F)(F)F)c1	54
Cc1[nH]n(-c2ccccc2)c(=O)c1/C=N/Nc1nncc(-c2ccccc2)n1	81
O/N=C(\c1ccccn1)C1CC1c1ccccc1 (stereo not given)	-63*	Rh110 interf act=16;Apaf-1 act conf2=15
COc1cc2ccccc2cc1C(=O)Nc1sc2c(c1C(N)=O)CCN(C(C)C)C2	51
O=C(c1ccc2nc(-c3ccco3)c(-c3ccco3)nc2c1)N1CCN(c2ccccc2)CC1	40
COc1ccc(OC)c(NC(=S)N2CCN(C/C=C/c3ccccc3)CC2)c1	-300*	Rh110 interf act=9;Apaf-1 act conf2=13
CC(=O)c1ccc(-n2ccc(=O)cc2)cc1	-494*	Rh110 interf act=11;Apaf-1 act conf2=11
CCOC(=O)c1nn(-c2ccc(C)c(C)c2)c(=O)c2c(N)scc12	56
CN(CCCN1c2ccccc2CCc2ccccc21)CC(=O)c1ccc(Cl)cc1	44
COc1cc(Br)c(C(=O)c2nccc3cc(OC)c(OC)cc23)cc1OC	89
Cc1oc2c(c1C(=O)c1ccccc1)C(=O)C(=O)c1ccccc1-2	91
CCc1cc2c(SCC(=O)N3CC(=O)Nc4ccccc43)ncnc2s1	55
CN(C)CCC(c1ccccc1)c1ccccn1 (stereo not given)	-3
COc1ccc(CCN(C)C(=O)C2CC(=O)N(Cc3ccc(C)cc3)C2)cc1OC (stereo not given)	56
CCn1c(=NC(=O)c2ccco2)sc2cccc(F)c21	-432*	Rh110 interf act=12;Apaf-1 act conf2=14
COC(=O)C1=C(C)N(Cc2ccccc2)C(=NCc2cccc(Cl)c2)N[C@H]1c1cccc(F)c1	67
O=C(Nc1ccc2nc(-c3ccco3)c(-c3ccco3)nc2c1)N1CCCCCC1	57
SMILES	Apaf-1 act	others
CN(CCC#N)C(=O)COC(=O)c1cc(Cl)cc(Cl)c1N	-63*	Rh110 interf act=11;Apaf-1 act conf2=17
COc1ccccc1-c1oc2ccccc2c1C#CC1(N)CCCCC1	68
COc1cccc(-c2sc3ccccc3c2-c2ccc(OCCN3CCCC3)cc2)c1	71
COCCn1c(=S)[nH]c2cc(OC)c(OC)cc2c1=O	-93*	Rh110 interf act=2;Apaf-1 act conf2=7
Cc1ccc(C(C[N+](=O)[O-])c2c(C)[nH]n(-c3ccccc3)c2=O)cc1 (stereo not given)	93
CC(=O)N1CCn2c3c(c(=O)c4cc(C)ccc42)CCC31 (stereo not given)	73
CCc1cc(CNC(=O)c2ccc(OC3CCN(CCc4ccccc4)CC3)cc2)on1	-41*
COc1ccc(-c2coc3c(CN4CCCCC4)c(O)c(CN4CCCCC4)c(O)c3c2=O)cc1	42
Cc1ccc(-c2nnc(CSc3nnc(COc4cccc5ccccc45)n3-c3ccccc3)o2)cc1	44
CCCCc1nc(C(N)=O)c2[nH]c(=O)n(-c3ccc(OCC)cc3)c2n1	-157*	Rh110 interf act=0;Apaf-1 act conf2=9
CCN(CC)c1ccc(NC(=O)c2cnn(CC)c2)cc1	-55*	Rh110 interf act=7;Apaf-1 act conf2=11
CCCCCCCCCCCCC/C=C/[C@@H](O)[C@@H](N)CO	79
Cc1ccc(S(=O)(=O)NC2=C(N3CCN(c4ccccc4F)CC3)C(=O)c3ccccc3C2=O)cc1	76
Cc1cccc(OCc2nc3ccccc3c(=O)n2N)c1	-92*	Rh110 interf act=-1;Apaf-1 act conf2=5
COC(=O)CCC(=O)OC1(C)C(=O)C2=CN(CC(C)C)C(c3ccc(OC)cc3)=CC2=C(Br)C1=O (stereo not given)	52
